Reference: ChEMBL document CHEMBL1641579, “Synthesis and biological evaluation of 7-substituted-1-(3-bromophenylamino)isoquinoline-4-carbonitriles as inhibitors of myosin light chain kinase and epidermal growth factor receptor” (Bioorg Med Chem, 2011)

Experiments:
Format in all cases: functional
[1] = test system: NCI-H1792; assay: Growth inhibition of human NCI-H1792 cells assessed as ATP level after 96 hrs by CellTiter-Glo assay; settings: NCI-H1792, 96 h
Procedure, shortened: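 NSCLC lines maintained as previously described, authenticated by mutational analysis and SNP arrays. Cells seeded and incubated 24 h, then given compound (DMSO stocks) as 10 threefold serial dilutions. Viability read after 96 h as cellular ATP content (CellTiter-Glo). GI50 derived by curve fitting of half-maximal inhibition.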

[2] = Growth inhibition of human HCC2450 cells assessed as ATP level after 96 hrs by CellTiter-Glo assay
Procedure, shortened: (§1)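 NSCLC lines maintained as in earlier work and authenticated by mutational analysis and SNP arrays. Cells were plated in 384-well format and allowed 24 h before compound addition as 10 threefold serial dilutions (DMSO stocks). After 96 h, viability was read as cellular ATP by CellTiter-Glo. GI50 was fitted with an R package.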

[3] = test system: PC-9; assay: Growth inhibition of human PC9 cells assessed as ATP level after 96 hrs by CellTiter-Glo assay; settings: PC-9, 96 h
[4] = test system: NCI-H1770; assay: Growth inhibition of human NCI-H1770 cells assessed as ATP level after 96 hrs by CellTiter-Glo assay; settings: NCI-H1770, 96 h; procedure, shortened: as §1
[5] = test system: DV-90; assay: Growth inhibition of human DV90 cells assessed as ATP level after 96 hrs by CellTiter-Glo assay; settings: DV-90, 96 h; procedure, shortened: as §1

In the case of `CN(C)C/C=C/C(=O)Nc1ccc2c(C#N)cnc(Nc3cccc(Br)c3)c2c1`, the GI50 [1] is reported as 26.3 µM, the GI50 [2] is reported as 22.9 µM and the GI50 [3] is reported as 4.68 µM. The GI50 [4] was 9.02 µM and the GI50 [5] was 18.4 µM.
